Molecular target: T1, Interleukin-2 (Mus musculus, UniProt P04351)
T1 sequence (P04351 whole entry): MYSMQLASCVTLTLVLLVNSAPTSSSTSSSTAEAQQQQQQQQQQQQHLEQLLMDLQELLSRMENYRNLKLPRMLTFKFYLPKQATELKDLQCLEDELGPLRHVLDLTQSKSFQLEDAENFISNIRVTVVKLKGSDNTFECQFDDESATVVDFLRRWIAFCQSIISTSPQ
Experiment: The compound was evaluated in vitro for the immunosuppressive activity in interleukin-2 by interleukin-2 reporter gene assay (IL2-RGA)
How it was run: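 Cellular immunosuppression read in the mouse mixed lymphocyte reaction or the interleukin-2 reporter gene assay. The IC50 in nM is the mean of three independent experiments.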

Compound | IC50 [nM]
C/C=C/C[C@@H](C)[C@@H](O)[C@@H]1C(=O)N[C@H](CCCO)C(=O)N(C)CC(=O)N(C)[C@H](CC(C)C)C(=O)N[C@H](C(C)C)C(=O)N(C)[C@H](CC(C)C)C(=O)N[C@H](C)C(=O)N[C@@H](C)C(=O)N(C)[C@H](CC(C)C)C(=O)N(C)[C@H](CC(C)C)C(=O)N(C)[C@H](C(C)C)C(=O)N1C [33-(1-Hydroxy-2-methyl-hex-4-enyl)-30-(3-hydroxy-propyl)-6,9,18,24-tetraisobutyl-3,21-diisopropyl-1,4,7,10,12,15,19,25,28-nonamethyl-1,4,7,10,13,16,19,22,25,28,31undecaaza-cyclotritriacontan-2,5,8,11,14,17,20,23,26,29,32-undecaone] | 70
C/C=C/C[C@@H](C)[C@@H](O)[C@H]1C(=O)N[C@@H](CCC)C(=O)N(C)CC(=O)N(C)[C@@H](CC(C)C)C(=O)N[C@@H](C(C)C)C(=O)N(C)[C@@H](CC(C)C)C(=O)N[C@@H](C)C(=O)N[C@H](C)C(=O)N(C)[C@@H](CC(C)C)C(=O)N(C)[C@@H](CC(C)C)C(=O)N(C)[C@@H](C(C)C)C(=O)N1C [GECLOSPORIN] | 13
